Experiments:
[1] = system: healthy male subjects; assay: Pharmaco-electroencephalography, single dose; type: in vivo, human; conditions: healthy elderly males
[2] = system: healthy male subjects; assay: Nasal examination; type: in vivo, human; conditions: Gln-1062 44-mg group
Outline: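 Nasal examination at screening, during the study period after one intranasal dose (44 mg; healthy elderly males, 6 active per cohort, double-dummy with oral capsules), and at follow-up about 1 week after dosing.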

[3] = system: healthy male subjects; assay: Face encoding and recognition task, single dose; type: in vivo, human
Outline: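 Single intranasal dose in a double-dummy design (11 mg young males; 22 or 33 mg elderly males; 6 per dose) or nasal placebo. The face encoding and recognition task was done before dosing and 1 h 45 min after the nasal dose, in a quiet room, one subject per session. Each active group was compared with age-matched placebo by mixed-model ANOVA.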

[4] = system: healthy male subjects; assay: Adaptive tracking; type: in vivo, human
Outline: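 Healthy males got one intranasal spray dose in a double-dummy design with oral capsules: 11 mg for young subjects, 22 or 33 mg for elderly subjects, 6 per dose, with age-matched nasal placebo. NeuroCart tests were run twice before dosing, then at 1, 2, 3, 4, 5, 6, 8 and 10 h after, in a quiet room, one subject per session. Analysis was mixed-model ANOVA: treatment, time and treatment×time fixed, subject random, baseline as covariate.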

[5] = system: healthy male subjects; assay: Eye movements; type: in vivo, human
[6] = Pharmacokinetics of Gln-1062 in female Wistar rats; type: in vivo
[7] = system: healthy male subjects; assay: VAS nausea, single dose; type: in vivo, human; conditions: healthy elderly males
[8] = Plasma pharmacokinetics after single intranasal dose of Gln-1062; type: in vivo, human; conditions: over the Gln-1062 intranasal dose levels
[9] = system: healthy male subjects; assay: Visual verbal learning test; type: in vivo, human
[10] = Gln-1062 5.5 mg vs Placebo, healthy young males
[11] = Gln-1062 11 mg vs Placebo, healthy young males
[12] = Gln-1062 22 mg vs Placebo, healthy elderly males
[13] = Gln-1062 33 mg vs Placebo, healthy elderly males
[14] = Gln-1062 44 mg vs Placebo, healthy elderly males

COc1ccc2c3c1O[C@H]1C[C@@H](OC(=O)c4ccccc4)C=C[C@@]31CCN(C)C2 [Gln-1062]
EEG Alpha Pz-Oz (uV) ([1]; Gln-1062 22 mg vs Placebo): 13.8% (−5.4% to 36.9%) P = .1633
EEG Alpha Fz-Cz (uV) ([1]; Gln-1062 33 mg vs Placebo): 21.5% (4.8% to 40.8%) P = .0116
EEG Alpha Pz-Oz (uV) ([1]; Gln-1062 33 mg vs Placebo): 19.7% (−0.2% to 43.6%) P = .0530
EEG Alpha Fz-Cz (uV) ([1]; Gln-1062 44 mg vs Placebo): −10.1% (−24.2% to 6.6%) P = .2121
EEG Alpha Pz-Oz (uV) ([1]; Gln-1062 44 mg vs Placebo): 2.1% (−16.3% to 24.5%) P = .8306
subjects with dry white plaques in the nostrils [2]: three
Face: number correct [3, 10]: −0.77 (−4.17 to 2.64) P = .6332
Face: number correct [3, 11]: 4.54 (1.22 to 7.87) P = .0116
Face: number correct [3, 12]: −2.58 (−7.22 to 2.06) P = .2642
Face: number correct [3, 13]: −0.54 (.5.15 to 4.08) P = .8135
Face: number correct [3, 14]: −1.63 (−6.30 to 3.05) P = .4822
Adaptive tracking [4, 10]: 1.96 (−0.88 to 4.80) P = .1581%
Adaptive tracking [4, 11]: 3.47 (0.52 to 6.42) P = .0247%
Adaptive tracking [4, 12]: 0.64 (−1.06 to 2.35) P = .4474%
Adaptive tracking [4, 13]: 1.79 (0.07 to 3.52) P = .0424%
Adaptive tracking [4, 14]: 0.74 (−0.99 to 2.48) P = .3887%
Saccadic Inaccuracy [5, 10]: −1.56 (−2.77 to −0.35) P = .0157%
Saccadic Peak Velocity [5, 10]: 9.90 (−17.50 to 37.30) P = .4465 deg/sec
Saccadic Inaccuracy [5, 11]: −1.78 (−3.03 to −0.54) P = .0088%
Saccadic Peak Velocity [5, 11]: 8.32 (−18.32 to 34.95) P = .5097 deg/sec
Saccadic Inaccuracy [5, 12]: 0.24 (−1.01 to 1.48) P = .7005%
Saccadic Peak Velocity [5, 12]: 26.92 (4.11 to 49.73) P = .0223 deg/sec
Saccadic Inaccuracy [5, 13]: 0.08 (−1.14 to 1.30) P = .8970%
Saccadic Peak Velocity [5, 13]: 0.92 (−21.84 to 23.68) P = .9349 deg/sec
Saccadic Inaccuracy [5, 14]: −0.22 (−1.57 to 1.12) P = .7363%
Saccadic Peak Velocity [5, 14]: 19.19 (−5.54 to 43.92) P = .1242 deg/sec
Brain-to-blood ratio (AUClast brain / AUClast blood) ([6]; 5.0 mg/kg Gln-1062 IN): 8.1
Brain-to-blood ratio (AUClast brain / AUClast blood) ([6]; 5.0 mg/kg Gln-1062 IV): 18.40
Brain-to-blood ratio (AUClast brain / AUClast blood) ([6]; 20.0 mg/kg Gln-1062 IN): 10.2
AUClast ([6]; blood, 5.0 mg/kg Gln-1062 IV): 528 ng·h/mL
Cmax ([6]; blood, 5.0 mg/kg Gln-1062 IV): 650 ng/mL
AUClast ([6]; brain, 5.0 mg/kg Gln-1062 IV): 9717 ng·h/g
peak of nausea (VAS nausea), time after administration [7]: 4 h
Tmax [8]: 15 to 45 min
half-life [8]: 66 to 168 min
VVLT: delayed word recall (correct) [9, 10]: 3.42 (−2.62 to 9.45) P = .2431
VVLT: immediate word recall trial 1 (Word recall correct 1) [9, 10]: 3.42 (−0.73 to 7.56) P = .0984
VVLT: immediate word recall trial 2 (Word recall correct 2) [9, 10]: 3.17 (−1.93 to 8.26) P = .2025
VVLT: immediate word recall trial 3 (Word recall correct 3) [9, 10]: 5.00 (−0.58 to 10.58) P = .0749
VVLT: word recognition (Delayed word recognition correct) [9, 10]: −0.15 (−8.05 to 7.75) P = .9674
VVLT: delayed word recall (correct) [9, 11]: 3.25 (−2.79 to 9.29) P = .2657
VVLT: immediate word recall trial 1 (Word recall correct 1) [9, 11]: 3.92 (−0.23 to 8.06) P = .0621
VVLT: immediate word recall trial 2 (Word recall correct 2) [9, 11]: 1.83 (−3.26 to 6.93) P = .4510
VVLT: immediate word recall trial 3 (Word recall correct 3) [9, 11]: 3.00 (−2.58 to 8.58) P = .2662
VVLT: word recognition (Delayed word recognition correct) [9, 11]: 1.45 (−6.45 to 9.35) P = .6939
VVLT: delayed word recall (correct) [9, 12]: −0.33 (−3.58 to 2.91) P = .8354
VVLT: immediate word recall trial 1 (Word recall correct 1) [9, 12]: 2.67 (0.17 to 5.16) P = .0367
VVLT: immediate word recall trial 2 (Word recall correct 2) [9, 12]: 3.50 (0.33 to 6.67) P = .0315
VVLT: immediate word recall trial 3 (Word recall correct 3) [9, 12]: 0.67 (−3.23 to 4.56) P = .7302
VVLT: word recognition (Delayed word recognition correct) [9, 12]: 0.87 (−4.09 to 5.82) P = .7231
VVLT: delayed word recall (correct) [9, 13]: −0.00 (−3.63 to 3.63) P = 1.0000
VVLT: immediate word recall trial 1 (Word recall correct 1) [9, 13]: 1.97 (−0.65 to 4.58) P = .1355
VVLT: immediate word recall trial 2 (Word recall correct 2) [9, 13]: 1.77 (−1.56 to 5.09) P = .2880
VVLT: immediate word recall trial 3 (Word recall correct 3) [9, 13]: 0.60 (−3.49 to 4.69) P = .7672
VVLT: word recognition (Delayed word recognition correct) [9, 13]: −0.67 (−6.45 to 5.12) P = .8153
VVLT: delayed word recall (correct) [9, 14]: −1.00 (−4.63 to 2.63) P = .5780
VVLT: immediate word recall trial 1 (Word recall correct 1) [9, 14]: 2.57 (−0.05 to 5.18) P = .0541
VVLT: immediate word recall trial 2 (Word recall correct 2) [9, 14]: 1.77 (−1.56 to 5.09) P = .2880
VVLT: immediate word recall trial 3 (Word recall correct 3) [9, 14]: 1.00 (−3.09 to 5.09) P = .6222
VVLT: word recognition (Delayed word recognition correct) [9, 14]: 2.17 (−3.11 to 7.45) P = .4083

— PMC5644278 (Alzheimer's & Dementia : Translational Research & Clinical …, 2016)
